pIC50: −log10 of the molar value.

The nature of the first series: Inhibition of Rickettsia prowazekii N-terminal His6-tagged methionine aminopeptidase 1 expressed in Escherichia coli DLB3 Rosetta cells using Met-AMC as substrate preincubated for 1 hr followed by 30 mins incubation after substrate addition measured after 90 mins in presence of MnCl2 by fluorescence assay. In a few lines: (§1)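 Recombinant R. prowazekii MetAP with Mn(II) as the metal cofactor. Met-AMC substrate; release of free AMC is followed by fluorescence (excitation 360 nm, emission 460 nm). Activity is the slope of fluorescence versus time, compared with an uninhibited control.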
Broadly, the pIC50 is the negative decadic logarithm of the IC50, by convention in mol/L. For the compound `Cc1ccc(C(=O)CSc2nnc(C)[nH]2)c(C)c1`, the pIC50 is 6.40.

In the case of `CC(=O)Nc1ccc(C(=O)CSc2nnc(N)[nH]2)cc1`, the pIC50 was 5.00.

As for `Nc1nnc(SCCC(=O)OC2CCCCC2)[nH]1`, the pIC50 is 5.03.

As to `CNS(=O)(=O)c1ccc(C(=O)O)o1`, the pIC50 was 6.57.

On to `COc1ccc2c(C)c(C(=O)O)[nH]c2c1`, for which the pIC50 is 5.43.

In the case of `CCCCn1cnc2sc(C(=O)O)c(C)c2c1=O`, the pIC50 is 5.51.

Consider `Cc1csc(-c2ccccn2)n1`, for which the pIC50 was 5.96.

`Cc1n[nH]c(SCC(=O)c2cccc([N+](=O)[O-])c2)n1`: the pIC50 is 5.92.

For the compound `O=C(O)c1cc(-c2ccccc2)on1`, the pIC50 was 5.85.

For `Nc1nnc(SCc2cccc3ccccc23)[nH]1`, the pIC50 was 5.30.

Turning to `O=C(O)c1cc2ccc(F)cc2oc1=O`, the negative-log IC50 (pIC50) is 5.08.

The nature of the next series: Inhibition of Rickettsia prowazekii N-terminal His6-tagged methionine aminopeptidase 1 expressed in Escherichia coli DLB3 Rosetta cells at 10 uM using Met-AMC as substrate preincubated for 1 hr followed by 30 mins incubation after substrate addition measured after 90 mins in presence of MnCl2 by fluorescence assay relative to control. In a few lines:
as §1
By inhibition is commonly meant the change of the read-out against control, counted positive when it falls. In the case of `Cc1ccc(C(=O)CSc2nnc(C)[nH]2)c(C)c1`, the inhibition is 54 to 68%.

With `CC(=O)Nc1ccc(C(=O)CSc2nnc(N)[nH]2)cc1`, the inhibition came to 89%.

For the compound `CNS(=O)(=O)c1ccc(C(=O)O)o1`, the inhibition lay within 43 to 91%.

On to `COc1ccc2c(C)c(C(=O)O)[nH]c2c1`, for which the inhibition fell in the range of 28 to 80%.

For the compound `CCCCn1cnc2sc(C(=O)O)c(C)c2c1=O`, the inhibition lay within 46 to 54%.

For the compound `Cc1csc(-c2ccccn2)n1`, the inhibition is 85 to 89%.

For `O=C(O)c1cc(-c2ccccc2)on1`, the inhibition lay within 80 to 82%.

For `Nc1nnc(SCc2cccc3ccccc23)[nH]1`, the inhibition fell in the range of 74 to 83%.

Take `O=C(O)c1ccc(-c2cc(Cl)ccc2Cl)o1`: the inhibition lay within 1 to 57%.

As to `Cc1c(C(=O)O)sc2nc[nH]c(=O)c12`, the inhibition lay in the range of 44 to 51%.

For the compound `O=C(NCCCCl)C(=O)NCCCCl`, the inhibition fell in the range of 8 to 43%.

Turning to `O=C(O)c1cnccn1`, the inhibition is 42 to 45%.

On to `CCCOC(=O)CSc1nnc(N)[nH]1`, for which the inhibition lay in the range of 15 to 36%.

Take `CN(C)Cc1cc(C(=O)O)no1`: the inhibition was in the range of 2 to 60%.

On to `Nc1ccccc1-c1nc(-c2ccc(F)cc2)no1`, for which the inhibition was in the range of 1 to 44%.

For `CCc1n[nH]c(SCC(=O)c2cc(C)ccc2C)n1`, the inhibition was 11 to 43%.

As for `CCc1nnc(SCC(=O)c2ccc(C)cc2)[nH]1`, the inhibition fell in the range of 11 to 14%.

On to `O=C(O)c1cnc2c(ccc3ccccc32)c1O`, for which the inhibition was in the range of 22 to 43%.

As for `O=C(NCc1ccco1)c1ccc2nc(O)c(O)nc2c1`, the inhibition fell in the range of 35 to 39%.

For `CC(C)OC(=O)c1ccc(CSc2nnc(N)[nH]2)cc1`, the inhibition is 59 to 66%.

On to `Cc1nc(-c2ccccn2)sc1C(=O)N1CCCCC1`, for which the inhibition was in the range of 15 to 20%.

Consider `Cc1cc(C)cc(OCCSc2nnc(N)[nH]2)c1`, for which the inhibition fell in the range of 38 to 39%.

In the case of `CCCCCn1cnc2sc(C(=O)O)c(C)c2c1=O`, the inhibition was 34 to 57%.

As to `c1ccc2[nH]c(C3CCCN3)nc2c1` (stereo unspecified), the inhibition is 6 to 23%.

`O=C(O)c1cc2ccc(F)cc2oc1=O`: the inhibition lay in the range of 23 to 78%.

Regarding `O=C(O)c1n[nH]c2ccccc12`, the inhibition fell in the range of 35 to 36%.

`Cc1ccc(C2NC(C(=O)O)CS2)cc1` (stereo unspecified): the inhibition was in the range of 1 to 74%.

In the case of `CSc1cc(C(=O)O)nc(-c2ccccn2)c1`, the inhibition lay in the range of 36 to 68%.

On to `NC(=O)CSc1n[nH]c(-c2ccco2)n1`, for which the inhibition lay in the range of 1 to 50%.

For `CCOC(=O)CSc1nnc(N)[nH]1`, the inhibition was 18 to 34%.

In the case of `O=c1c2ccc(-c3ccccn3)nc2[nH]n1-c1ccccc1`, the inhibition was 1 to 55%.

With `CCn1nc(C(=O)O)c2ccccc2c1=O`, the inhibition is 19 to 26%.

`Cc1ccc(OCCCCSc2nnc(N)[nH]2)cc1`: the inhibition was 45 to 65%.

Take `CCCN1CC(=O)C(c2nc3ccccc3[nH]2)=C1N`: the inhibition is 1 to 31%.

On to `c1ccc(CSc2n[nH]c(-c3ccco3)n2)cc1`, for which the inhibition is 13 to 16%.

In the case of `CC(=O)c1c(O)nc2ccccn12`, the inhibition fell in the range of 16 to 43%.

Take `CCc1n[nH]c(SCC(=O)c2ccc(C)c(C)c2)n1`: the inhibition was 5 to 38%.

Take `Cc1ccc2nc(-c3ccccn3)cc(C(=O)O)c2c1`: the inhibition stood at 28%.

Turning to `O=c1[nH]c2cccc3c2n(c1=O)CCO3`, the inhibition lay within 24 to 32%.

In the case of `Cc1ccc(C(=O)CSc2nnc(-c3ccco3)[nH]2)cc1`, the inhibition fell in the range of 24 to 26%.

As for `CC(C)N1CC(=O)C(c2nc3ccccc3[nH]2)=C1N`, the inhibition is 25 to 26%.

Regarding `CC(C)N(C(=O)CSc1nnc(N)[nH]1)c1ccccc1`, the inhibition was in the range of 24 to 64%.

Take `c1ccn2c(C3CCCN3)nnc2c1` (stereo unspecified): the inhibition lay within 2 to 51%.

`C1=C(c2ccccc2)Nc2ncnn2C1c1ccco1` (stereo unspecified): the inhibition lay in the range of 23 to 32%.

Turning to `O=C(O)c1ccc(S(=O)(=O)c2ccccc2)s1`, the inhibition was in the range of 29 to 65%.

On to `COC(=O)CSc1n[nH]c(-c2ccncc2)n1`, for which the inhibition lay in the range of 1 to 39%.

In the case of `CCc1nnc(SCC(=O)c2ccc(F)cc2)[nH]1`, the inhibition lay in the range of 2 to 13%.

Consider `COCCCn1cnc2sc(C(=O)O)c(C)c2c1=O`, for which the inhibition was in the range of 7 to 22%.

Regarding `Cc1cccc(OCc2ccc(C(=O)O)o2)c1`, the inhibition is 1 to 33%.

Regarding `COc1ccc(C(=O)CSc2nnc[nH]2)cc1C`, the inhibition was in the range of 1 to 48%.

As for `Nc1cccc(-c2cnc(-c3ccccn3)s2)c1`, the inhibition lay within 30 to 36%.

A short description of another series: Solubility of the compound. The series is classed as physicochemical.
For the compound `C=CCNC(=O)c1cc(-c2ccccn2)nc2ccccc12`, the solubility result is recorded as “Insoluble”.

As for `O=C(O)c1cc(-c2ccc(Cl)cc2)n[nH]1`, the solubility result is given as “Insoluble”.

Take `NCc1nnnn1-c1cccc(Br)c1`: the solubility entry is “Insoluble”.

On to `CCCNC(=O)c1cc(-c2ccccn2)nc2ccccc12`, for which the solubility result was “Insoluble”.
